Consider four compounds from ChEMBL document CHEMBL4385592, “4-Imidazo[2,1-b]thiazole-1,4-DHPs and neuroprotection: preliminary study in hits searching” (Eur J Med Chem, 2019).

Where only a bound is given, the exact number is not on record here.

The subject of data set [1] is Right cardiac atrium. In words: Negative chronotropic activity in guinea pig spontaneously beating right atrium assessed as decrease in atrial rate at 5 x 10^-7 M relative to control. It counts as ADME, tissue-based, Cavia porcellus. Set-up: scale not given: the % may be the effect or the level left. The following applies: 0.5 µM.
The target in data set [2] is T1, Voltage-gated L-type calcium channel (Homo sapiens, UniProt Q13936+Q13698+Q01668+O60840). Put plainly: Inhibition of voltage-dependent L-type calcium channel in human U373MG cells assessed as protection against oxygen glucose deprivation/reperfusion-induced injury by measuring recovery of cell viability at 1 uM administered at onset of reperfusion period measured after 16 hrs by alamar blue assay relative to control. Type of data set: cell-based. A digest of the protocol: (§1)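 U-373 MG astrocytoma cells seeded at 30000 cells/ml and grown 24 or 48 h (37 °C/5% CO2). OGD: 24 h at 37 °C in glucose-free DMEM pre-bubbled with 95% N2/5% CO2, in a sealed nitrogen-flushed chamber. Then 16 h reperfusion in normal medium; compounds added at reperfusion, diluted from DMSO stock (DMSO ≤0.1%). Viability by alamarBlue, 4 h at 37 °C, fluorescence ex 530–560/em 590 nm. Expressed as % recovery from injury, mean ± S.E. of ≥3 experiments in sixuplicate.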
In general terms: Resazurin is reduced to fluorescent resorufin, in cell work by metabolically active cells.

For data set [3], the target named is T1, Voltage-gated L-type calcium channel. Put plainly: Inhibition of voltage-dependent L-type calcium channel in human U373MG cells assessed as protection against oxygen glucose deprivation/reperfusion-induced injury by measuring recovery of cell viability at 20 uM administered at onset of reperfusion period measured after 16 hrs by alamar blue assay relative to control. Type of data set: cell-based. A digest of the protocol:
as §1

Data set [4] relates to Left cardiac atrium. In words: Negative inotropic activity in guinea pig left atrium assessed as decrease in developed tension at 5 x 10^-6 M relative to control. The following applies: 5 µM. Also on record: scale not given: the % may be the effect or the level left. Type of data set: ADME, tissue-based, Cavia porcellus.
The target of data set [5] is T2, Voltage-gated L-type calcium channel (Rattus norvegicus, UniProt P22002+Q02485+P27732). Put plainly: Inhibition of voltage-dependent L-type calcium channel in Wistar rat brain slices assessed as protection against oxygen glucose deprivation/reperfusion-induced injury by measuring recovery of LDH release at 20 uM administered at onset of reperfusion period measured after 90 mins by spectrophotometric assay relative to control. Also on record: scale not given: the % may be the effect or the level left. The settings on record: 1.5 h. A general note: LDH leaks from cells whose membrane has failed.

Data set [6] is described as follows: Selectivity ratio of EC50 for negative chronotropic activity in guinea pig spontaneously beating right atrium to EC50 for negative inotropic activity in guinea pig left atrium. It counts as ADME, tissue-based, Cavia porcellus.
Data set [7] concerns the target T1, Voltage-gated L-type calcium channel. Put plainly: Inhibition of voltage-dependent L-type calcium channel in human SH-SY5Y cells assessed as protection against glutamate-induced excitotoxicity by measuring recovery of cell viability at 1 uM measured after 24 hrs by alamar blue-based fluorescence method relative to control.
For data set [8] the target is unchanged. In words: Inhibition of voltage-dependent L-type calcium channel in human SH-SY5Y cells assessed as protection against glutamate-induced excitotoxicity by measuring recovery of cell viability at 20 uM measured after 24 hrs by alamar blue-based fluorescence method relative to control.
Data set [9] has as its system Right cardiac atrium. Put plainly: Negative chronotropic activity in guinea pig spontaneously beating right atrium assessed as decrease in atrial rate. It counts as tissue-based. The following applies: Cavia porcellus.
For data set [10], the system named is Left cardiac atrium. Put plainly: Negative inotropic activity in guinea pig left atrium assessed as decrease in developed tension at 0.001 to 100 uM relative to control. The settings on record: Cavia porcellus. Type of data set: ADME, tissue-based.
Data set [11] concerns Aorta. Put plainly: Inhibition of calcium-induced contraction in K+-depolarized guinea pig aortic strips at 10^-7 M relative to control. The following applies: Cavia porcellus. It counts as tissue-based.
The target of data set [12] is T2, Voltage-gated L-type calcium channel. Put plainly: Inhibition of voltage-dependent L-type calcium channel in Wistar rat brain slices assessed as protection against oxygen glucose deprivation/reperfusion-induced injury by measuring recovery of edema formation at 20 uM administered at onset of reperfusion period measured after 90 mins relative to control. Also on record: scale not given: the % may be the effect or the level left. The settings on record: 1.5 h.

Data set [13] deals with Aorta. In words: Inhibition of calcium-induced contraction in K+-depolarized guinea pig aortic strips. It counts as ADME, tissue-based. The settings on record: Cavia porcellus.
The test system of data set [14] is Right cardiac atrium. In words: Negative chronotropic activity in guinea pig spontaneously beating right atrium assessed as decrease in atrial rate at 5 x 10^-6 M relative to control. Type of data set: ADME, tissue-based, Cavia porcellus. Also on record: scale not given: the % may be the effect or the level left. The settings on record: 5 µM.
Data set [15] deals with Left cardiac atrium. In words: Negative inotropic activity in guinea pig left atrium assessed as decrease in developed tension at 10^-5 M relative to control. Also on record: scale not given: the % may be the effect or the level left. The settings on record: 10 µM.
The test system of data set [16] is Aorta. Put plainly: Inhibition of calcium-induced contraction in K+-depolarized guinea pig aortic strips at 10^-4 M relative to control. The following applies: Cavia porcellus. It counts as tissue-based.
Data set [17] relates to Aorta. In words: Inhibition of calcium-induced contraction in K+-depolarized guinea pig aortic strips at 10^-5 M relative to control. It counts as tissue-based. The settings on record: Cavia porcellus.
In data set [18] the test system is Left cardiac atrium (Cavia porcellus). In words: Negative inotropic activity in guinea pig left atrium assessed as decrease in developed tension.
For data set [19], the system named is Right cardiac atrium. In words: Negative chronotropic activity in guinea pig spontaneously beating right atrium assessed as decrease in atrial rate at 10^-5 M relative to control. Also on record: scale not given: the % may be the effect or the level left. Type of data set: ADME, tissue-based, Cavia porcellus. The following applies: 10 µM.
The subject of data set [20] is Right cardiac atrium. In words: Negative inotropic activity in guinea pig right atrium assessed as decrease in developed tension at 5 x 10^-5 M relative to control. Type of data set: ADME, tissue-based, Cavia porcellus. Also on record: scale not given: the % may be the effect or the level left. The following applies: 50 µM.
Data set [21] has as its system Left cardiac atrium. In words: Negative inotropic activity in guinea pig left atrium assessed as decrease in developed tension at 5 x 10^-5 M relative to control. It counts as ADME, tissue-based, Cavia porcellus. Set-up: scale not given: the % may be the effect or the level left. The following applies: 50 µM.
In data set [22] the test system is Right cardiac atrium. Put plainly: Negative chronotropic activity in guinea pig spontaneously beating right atrium assessed as decrease in atrial rate at 10^-7 M relative to control. It counts as ADME, tissue-based, Cavia porcellus. Also on record: scale not given: the % may be the effect or the level left. The settings on record: 0.1 µM.
Data set [23] deals with Aorta. In words: Inhibition of calcium-induced contraction in K+-depolarized guinea pig aortic strips at 5 x 10^-6 M relative to control. It counts as tissue-based. The following applies: Cavia porcellus.

As usually defined, the EC50 is the concentration needed to bring the measured effect to its halfway point. By inhibition is commonly meant the change of the read-out against control, counted positive when it falls. The IC50 is the midpoint of a concentration-inhibition curve.

For `CCOC(=O)C1=C(C)NC(C)=C(C(=O)OCC)C1c1c(-c2ccc(F)cc2)nc2sccn12`, the Activity in data set [1] came out at 91%; in data set [2], 36.6%; in [3], 43.6%; in data set [4], 79%; in data set [5] it was 72.4%; in data set [7] it was 42.6%. The Activity in [8] stood at 59.3%; in [12] it was 89.4%. Also, the Ratio EC50 in data set [6] fell in the range of 25 to 56. Moreover, the EC50 in [9] came to 1650 nM; in [10], 64 nM. Also, the inhibition at 0.1 µM in data set [11] stood at 6%.

`CCOC(=O)C1=C(C)NC(C)=C(C(=O)OCC)C1c1c(-c2cc(F)c(F)cc2F)nc2sccn12`: the Activity in data set [2] was 7.4%; in [3], 30.6%; in data set [14], 93%; in data set [15], 78%; in [5] it was under 5%; in data set [7] it was under 5%. Moreover, the Activity is given as 54.7% in [8] and under 5% in data set [12]. Besides, the IC50 in data set [13] worked out at 5570 nM. In data set [6], the “Ratio EC50” value is under 10. Further, the 50% effective concentration (EC50) in data set [9] was determined as 1240 nM; in data set [10], 160 nM. Moreover, the inhibition at 100 µM in data set [16] was found to be 62%.

For `CCOC(=O)C1=C(C)NC(C)=C(C(=O)OCC)C1c1c(-c2ccc(OC(F)(F)F)cc2)nc2sc(Br)cn12`, the Activity in data set [2] was 14.2%; in data set [3], 23.8%; in data set [15], 62%; in [7], under 5%; in data set [8], 49.8%; in data set [19], 35%. In addition, the Activity in data set [20] is given as 85%. Also, the inhibition at 10 µM in data set [17] came to 5%. Also, the EC50 in data set [18] worked out at 1000 nM; in data set [10] it was 93 nM.

Turning to `CCOC(=O)C1=C(C)NC(C)=C(C(=O)OCC)C1c1c(-c2ccc(Br)c([N+](=O)[O-])c2)nc2sccn12`, the Activity is reported as 53% in data set [21]; under 5% in data set [2]; 32.4% in [3]; 90% in data set [22]; under 5% in data set [5]; under 5% in data set [7]. For the same compound, the Activity in data set [8] was 59.2%; in data set [12], under 5%. The values for the EC50 in [9] and in data set [10] were 4.3 nM and 1270 nM, respectively. Further, the inhibition at 5 µM in data set [23] was 41%.
